Laboratory results taken from ChEMBL document CHEMBL1153445, “Alkenyl substituted bicyclic nucleoside analogues retain nanomolar potency against Varicella Zoster Virus” (Bioorg Med Chem, 2009).

Experiments:
[1] = Cytotoxicity against human HEL cells; format: cell-based; settings: for MCC: read-out: MIC
[2] = Inhibition of Varicella Zoster virus thymidine kinase-mediated [3H]thymidine phosphorylation; set-up: species or system Human alphaherpesvirus 3
[3] = tested on: Human alphaherpesvirus 3; test: Antiviral activity against Varicella Zoster virus Oka infected in HEL cells assessed as reduction in viral plaque formation after 5 days; format: functional, organism-based; settings: Human alphaherpesvirus 3, Oka, 120 h
How it was run: (§1)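 Confluent HEL cell monolayers infected with 20 PFU VZV per well; after 1–2 h adsorption, residual virus removed and cells incubated in MEM with 2% inactivated FCS, 1% L-glutamine, 0.3% sodium bicarbonate plus graded compound concentrations.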

[4] = tested on: Human alphaherpesvirus 3; test: Antiviral activity against Varicella Zoster virus YS infected in HEL cells assessed as reduction in viral plaque formation after 5 days; format: functional, organism-based; settings: Human alphaherpesvirus 3, YS, 120 h; how it was run: as §1

| Compound | MCC [1] | IC50 [2] | CC50 [1] | EC50 [3] | EC50 [4] |
| --- | --- | --- | --- | --- | --- |
| CCCCc1ccc(-c2cc3cn([C@H]4C[C@H](O)[C@@H](CO)O4)c(=O)nc3o2)cc1 | ≥ 50 µM |  |  |  |  |
| CCCc1ccc(-c2cc3cn([C@H]4C[C@H](O)[C@@H](CO)O4)c(=O)nc3o2)cc1 | ≥ 50 µM |  |  |  |  |
| CCC/C=C/c1ccccc1-c1cc2cn([C@H]3C[C@H](O)[C@@H](CO)O3)c(=O)nc2o1 | 80 µM | 119 µM | 41 µM | 8.4 µM |  |
| CCC/C=C/c1ccc(-c2cc3cn([C@H]4C[C@H](O)[C@@H](CO)O4)c(=O)nc3o2)cc1 | > 5 µM | 2.3 µM | > 200 µM | 0.0003 µM | 0.0008 µM |
| CC/C=C/c1ccc(-c2cc3cn([C@H]4C[C@H](O)[C@@H](CO)O4)c(=O)nc3o2)cc1 | ≥ 5 µM | 2.4 µM | > 200 µM | 0.0006 µM | 0.007 µM |
| C/C=C/c1ccc(-c2cc3cn([C@H]4C[C@H](O)[C@@H](CO)O4)c(=O)nc3o2)cc1 | ≥ 50 µM | 1.9 µM | > 200 µM | 0.004 µM | 0.004 µM |
| CC/C=C/c1ccccc1-c1cc2cn([C@H]3C[C@H](O)[C@@H](CO)O3)c(=O)nc2o1 | 400 µM | 3.8 µM | 102 µM | 33 µM |  |
| C/C=C/c1cccc(-c2cc3cn([C@H]4C[C@H](O)[C@@H](CO)O4)c(=O)nc3o2)c1 | > 200 µM | 2.6 µM | > 200 µM | 13 µM | 58 µM |
| CCC/C=C/c1cccc(-c2cc3cn([C@H]4C[C@H](O)[C@@H](CO)O4)c(=O)nc3o2)c1 | ≥ 200 µM | 397 µM | > 200 µM | 1.1 µM | 1.3 µM |
| CC/C=C/c1cccc(-c2cc3cn([C@H]4C[C@H](O)[C@@H](CO)O4)c(=O)nc3o2)c1 | ≥ 20 µM | 23 µM | 68 µM | 1.9 µM | 2.3 µM |
| C/C=C/c1ccccc1-c1cc2cn([C@H]3C[C@H](O)[C@@H](CO)O3)c(=O)nc2o1 | 400 µM | 0.31 µM | 103 µM | 12 µM |  |
| CCCCCc1ccc(-c2cc3cn([C@H]4C[C@H](O)[C@@H](CO)O4)c(=O)nc3o2)cc1 [CF1743] | ≥ 50 µM |  |  |  |  |
